Source: PubChem (several laboratories)
HSF1 inhib = HSF1 inhibition | NIH3T3-HGL HSE-luciferase, MG132-induced, luminescence 8 h; hits give low values | activity change, negative = inhibition, % at 7.5 µM (by protocol) | actives 0.77% (n = 300,000) | AID 2098;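 active means more than half of replicate wells show activity change below -50%, luminescence cut by over half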;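 further: luciferase reports HSF-1 transcriptional activity via heat shock element; 0% = median of DMSO wells and -100% = zero luminescence signal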
HKDC1 inhibitor = blocks human hexokinase HKDC1 activity; Q2TB90; recombinant HKDC1, G6PDH/diaphorase resazurin coupled fluorescence; inhibition, % at 20 µM; actives 0.16% (n = 340,000); AID 493160;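 active means inhibition above about 35% when tested at 20 µM, limit read from the data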;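 further: plate controls were DMSO wells with enzyme for no effect and DMSO wells lacking enzyme for full effect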
Target sequence (Q2TB90 whole entry, looked up): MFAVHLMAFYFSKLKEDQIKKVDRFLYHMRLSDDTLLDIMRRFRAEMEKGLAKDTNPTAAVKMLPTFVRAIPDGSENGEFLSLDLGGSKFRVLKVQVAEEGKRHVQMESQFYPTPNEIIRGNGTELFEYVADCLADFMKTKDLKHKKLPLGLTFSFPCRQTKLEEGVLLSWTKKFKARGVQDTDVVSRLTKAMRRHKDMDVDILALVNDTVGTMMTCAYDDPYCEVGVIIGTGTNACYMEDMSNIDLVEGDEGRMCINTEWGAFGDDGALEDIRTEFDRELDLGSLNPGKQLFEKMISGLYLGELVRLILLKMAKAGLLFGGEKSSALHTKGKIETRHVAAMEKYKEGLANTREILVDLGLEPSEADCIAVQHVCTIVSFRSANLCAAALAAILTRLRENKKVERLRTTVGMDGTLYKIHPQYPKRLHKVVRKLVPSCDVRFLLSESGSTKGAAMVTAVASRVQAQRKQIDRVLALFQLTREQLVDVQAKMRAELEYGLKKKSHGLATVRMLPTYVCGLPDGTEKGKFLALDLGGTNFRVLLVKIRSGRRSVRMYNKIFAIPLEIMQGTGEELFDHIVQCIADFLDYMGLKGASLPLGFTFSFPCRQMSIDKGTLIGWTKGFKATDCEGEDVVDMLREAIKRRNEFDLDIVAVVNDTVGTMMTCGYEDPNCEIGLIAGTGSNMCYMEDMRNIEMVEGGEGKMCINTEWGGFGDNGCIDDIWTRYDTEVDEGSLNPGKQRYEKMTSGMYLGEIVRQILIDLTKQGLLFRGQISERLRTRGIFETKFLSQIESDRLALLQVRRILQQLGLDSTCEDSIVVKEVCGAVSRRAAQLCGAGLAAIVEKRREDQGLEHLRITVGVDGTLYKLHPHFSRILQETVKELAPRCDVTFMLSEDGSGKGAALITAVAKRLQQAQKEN
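Incubation: 90 min at room temperature in dark / Material: recombinant HKDC1 (HK5) hexokinase enzyme, produced in-house / Quantity: enzyme 5 µg/mL final / Compound: one dose of 20 µM, 1% DMSO / Reagent: glucose and ATP substrates / Buffer or medium: Tris pH 8.0 buffer with MgCl2, Tween-20, BSA, BME / Technique: resorufin fluorescence at 613 nm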
Tb hexokinase = T. brucei hexokinase 1 inhibition; inhibition, % at 10 µM; actives 0.11% (n = 220,000); AID 1430; recombinant TbHK1, G6PDH-coupled NADH A340;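 active means inhibition of 50% or more in the single-dose primary screen; inactive means inhibition below 50%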
HSP90 refold inh = blocks HSP90-mediated luciferase refolding in reticulocyte lysate; Rabbit reticulocyte lysate, luciferase refolding luminescence, 3 h; inhibition, % at 5.6 µM; actives 0.91% (n = 290,000);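 active means inhibition above the screen-wide mean plus 3 SD, computed separately per campaign, cut at about 16% in these data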;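 further: 0% = DMSO wells and 100% = 60 µM geldanamycin wells; inhibitors lower the luminescence because luciferase stays unfolded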
HSF1 activator = increases HSF-1 driven luciferase reporter signal; NIH3T3-HGL HSF-1 luciferase reporter, MG132, 8 h; 100% = twice DMSO control signal; activation, % at 9 µM; actives 1.7% (n = 300,000); AID 504408;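 active means mean replicate activation of at least 50% with a set share of replicates each reaching 50%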;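 further: 0% = median of the neutral control wells and 100% = twice that signal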
Hsp70 activator = switches on Hsp70 transcription. actives 0.04% (n = 200,000). activation, % at 10 µM. HeLa Hsp70 promoter luciferase reporter, luminescence; scaled: vehicle 0, proteasome-inhibitor control 100%;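 active means activation above the mean across all tested compounds plus 3 SD, cutoff set per campaign, cut at about 5.5% in these data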;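 further: 100% = MG132 at 30 µM as the positive control and 0% = DMSO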
HSP90 confirm = HSP90 inhibition, confirmation assay. shares compounds with HSP90 refold inh. rabbit reticulocyte lysate, luciferase refolding luminescence, 3 h. inhibition, % at 5.9 µM. actives 64% (n = 2,300); in the data active means inhibition above about 18%;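 further: 0% = vehicle wells and 100% = reference inhibitor wells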
luciferase ctr = blocks native firefly luciferase in HSP90 counter-screen. actives 48% (n = 2,300). shares compounds with HSP90 refold inh. inhibition, % at 5.9 µM. purified native firefly luciferase, luminescence;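 active means inhibition above the mean inhibition of all tested sample wells plus 3 SD, cut at about 10% in these data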;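 further: 0% = DMSO with luciferase and 100% = wells lacking luciferase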
An asterisk follows results filed as active. Rows were chosen to be rich in hits. Some 3.1% of all compounds tested hit in one or more screens of this group.

How did O=C(O)c1ccc(N/N=C/c2ccc(-c3ccccc3Cl)o2)cc1 do in these assays?
HSF1 inhib: inconclusive; HKDC1 inhibitor: 3; Tb hexokinase: -20; HSP90 refold inh: 53*; HSF1 activator: -52; HSP90 confirm: 60*; luciferase ctr: 46*

How did O=C(Nc1cccc(S(=O)(=O)N2CCCC2)c1)c1ccc(Cl)nc1 do in these assays?
HKDC1 inhibitor: -3

How did CCN1/C(=C/c2ccc3cc(C)ccc3[n+]2CC)Sc2ccccc21 do in these assays?
HSF1 inhib: -20; HKDC1 inhibitor: -27; Tb hexokinase: -4; HSP90 refold inh: 8; HSF1 activator: -20; Hsp70 activator: 1

What do the screens show for `COc1cc2c(cc1OC(C)=O)CCCCC2=O`?
HKDC1 inhibitor: -6

How did Cc1cccnc1NC(=O)c1ccc2c(c1)NC(=O)C(C)S2 (configuration not stated) do in these assays?
HSF1 inhib: -2; HKDC1 inhibitor: -8; HSF1 activator: -10

How did CCC(=O)N/N=C/c1ccc(OS(=O)(=O)c2ccccc2)cc1 do in these assays?
HSF1 inhib: 0; HKDC1 inhibitor: -8; Tb hexokinase: 17; HSP90 refold inh: 22*; HSF1 activator: 3; Hsp70 activator: 0; HSP90 confirm: -1; luciferase ctr: -4

How did Cc1csc(N/N=C/c2ccc([N+](=O)[O-])cc2)n1 do in these assays?
HSF1 inhib: -5; HKDC1 inhibitor: -5; HSP90 refold inh: 4; HSF1 activator: -11

Results for COc1cc(NCCCCCCCN)c2ncccc2c1 ?
HSF1 inhib: 10; HKDC1 inhibitor: 12; Tb hexokinase: 6; HSP90 refold inh: 80*; HSF1 activator: 6; Hsp70 activator: 0; HSP90 confirm: 7; luciferase ctr: -2

What do the screens show for `CCc1csc(CCNC(=O)C2CCC(=O)N(CCc3cccc(F)c3)C2)n1` (configuration not stated)?
HSF1 inhib: 1; HKDC1 inhibitor: 7; HSP90 refold inh: 11; HSF1 activator: -3

What do the screens show for `O=Nc1nc2ncccn2c1-c1ccccc1`?
HKDC1 inhibitor: 1

What do the screens show for `Clc1ccc2nc(-c3ccccc3)cn2c1`?
HSF1 inhib: 36; HKDC1 inhibitor: 0; HSP90 refold inh: 36*; HSF1 activator: 34; HSP90 confirm: 55*; luciferase ctr: 42*

Results for Cc1ccc(S(=O)(=O)/C(C#N)=C/c2c(N3CCN(Cc4ccccc4)CC3)nc3ccccn3c2=O)cc1 ?
HSF1 inhib: -8; HKDC1 inhibitor: 1; HSP90 refold inh: 2; HSF1 activator: -7

What do the screens show for `Cc1cc(/C=N/Nc2ncnc(N)c2[N+](=O)[O-])c(C)n1-c1ccccc1`?
HKDC1 inhibitor: 6; Tb hexokinase: -4; HSP90 refold inh: 76*; HSP90 confirm: 95*; luciferase ctr: 92*

Results for Cc1ccc(C(=O)/C=C/Nc2ccccn2)cc1 ?
HSF1 inhib: -62*; HKDC1 inhibitor: -1; Tb hexokinase: -26; HSP90 refold inh: 66*; HSF1 activator: -66; Hsp70 activator: -1; HSP90 confirm: 96*; luciferase ctr: 91*

How did Cc1ccc(-c2nc(C)c(C(=O)O)s2)cc1 do in these assays?
HSF1 inhib: 16; HKDC1 inhibitor: -5; Tb hexokinase: -15; HSP90 refold inh: 75*; HSF1 activator: 39; Hsp70 activator: 0; HSP90 confirm: 85*; luciferase ctr: 17*

Results for Cc1ccccc1NC(=S)Nc1cccc2cnccc12 ?
HSF1 inhib: 12; HKDC1 inhibitor: 13; Tb hexokinase: -6; HSP90 refold inh: 73*; HSF1 activator: 26; Hsp70 activator: 0; HSP90 confirm: -3; luciferase ctr: -7
